From PubChem BioAssay
CASP6 VEID inh = blocks human caspase-6 cleavage activity; P55212; purified caspase-6, Z-VEID-R110 cleavage fluorescence; inhibition, % at 12.5 µM; 350,000 compounds, 0.53% hits;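 active means mean inhibition across replicates at least about 35%, with every replicate also reaching that limit, limit read from the data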
MBD2 DNA inh = MBD2-methylated oligo binding inhibition; Q9UBB5; TR-FRET, MBD2 binding to methylated oligonucleotide; inhibition, % at 4.4 µM; 370,000 compounds, 0.31% hits; in the data active means inhibition above about 13%
Target sequence (Q9UBB5 whole entry, looked up): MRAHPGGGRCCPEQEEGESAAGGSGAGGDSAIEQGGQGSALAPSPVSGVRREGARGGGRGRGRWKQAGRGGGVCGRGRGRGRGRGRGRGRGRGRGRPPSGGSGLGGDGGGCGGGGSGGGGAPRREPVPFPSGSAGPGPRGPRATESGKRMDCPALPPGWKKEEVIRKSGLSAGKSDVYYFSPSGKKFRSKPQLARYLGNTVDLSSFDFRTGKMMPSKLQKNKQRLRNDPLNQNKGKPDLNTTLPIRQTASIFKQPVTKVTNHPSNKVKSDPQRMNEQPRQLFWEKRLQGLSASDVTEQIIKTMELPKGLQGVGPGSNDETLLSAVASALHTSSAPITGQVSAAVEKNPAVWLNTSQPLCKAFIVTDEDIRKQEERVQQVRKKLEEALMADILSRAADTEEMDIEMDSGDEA
LEDGF integ inh = blocks HIV-1 LEDGF/p75-dependent DNA integration; TR-FRET IN-LEDGF/p75 DNA integration, Eu/Cy5; inhibition, % at 3.7 µM; 370,000 compounds, 0.64% hits;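 active means inhibition above the screen-wide mean plus 3 SD, cut at about 13% in these data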;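 further: signal is the Cy5 over europium emission ratio at 671 and 618 nm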
NSD2 inh = blocks human histone methyltransferase NSD2 | NSD2 peptide methylation, AlphaScreen, 120 min | O96028 | AID 743445 | 310,000 compounds, 0.54% hits | inhibition, % at 12.5 µM; in the data active means inhibition above about 50%
TDP2 absorb = blocks human TDP2 phosphodiesterase activity; inhibition, % at 12.8 µM; 370,000 compounds, 0.34% hits; O95551; AID 720702; recombinant TDP2, T5PNP hydrolysis, p-nitrophenol absorbance 415 nm;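 active means inhibition above the mean of all tested compounds plus 3 SD, set per campaign, cut at about 25% in these data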
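System – recombinant human TDP2 · Quantity – TDP2 enzyme at 120 nM final · Doses – single concentration, 12.8 µM nominal, with 1% DMSO · Incubation – 2 h at 37 °C · Measured by – epi absorbance of p-nitrophenol freed from T5PNP by hydrolysis · Read-out – % inhibition relative to enzyme-containing and enzyme-free wells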
UHRF1 binding = human UHRF1 methylated DNA binding inhibitors; 370,000 compounds, 0.75% hits; Q96T88; UHRF1 binding to methylated oligo, TR-FRET; inhibition, % at 4.4 µM; AID 687016; in the data active means inhibition above about 21%;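 further: UHRF1 SRA domain binding a hemimethylated CpG hairpin DNA probe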
AlphaScreen art = interferes with AlphaScreen signal, flagging NSD2 false positives; shares compounds with NSD2 inh; AlphaScreen artifact counterscreen, preloaded methylated H4 peptide; AC35, µM (series often up to 10 µM); 1,500 compounds, 9.4% hits; AID 1053174; call rule not given here
Large screens that a line does not name were inactive (follow-up assays come after a bar, where shown). Compounds with a hit are over-represented: about 1.9% of the library has one in this group of screens.

CC(=O)Nc1ccc(C(=O)OCC(=O)/C(C#N)=C(\C)N)cc1	NSD2 inh 73.9 | AlphaScreen art inactive
CCOC(=O)C(=O)NCc1ccc(/C=C2/N=C(C)C(C(=O)OCC)=C2O)o1	none
Cc1ccc(S(=O)(=O)N(C)C[C@H]2Oc3ccc(NC(=O)C4CCCCC4)cc3C(=O)N([C@H](C)CO)C[C@@H]2C)cc1	none (no result: MBD2 DNA inh, LEDGF integ inh, NSD2 inh, TDP2 absorb, UHRF1 binding)
CC(=O)c1ccc(NC(=S)Nc2cccc3cnccc23)cc1	NSD2 inh 81.4 | AlphaScreen art inactive
C[C@H]1CN([C@@H](C)CO)C(=O)Cc2cc(NC(=O)CCN3CCOCC3)ccc2O[C@H]1CN(C)Cc1ccc(Oc2ccccc2)cc1	none (no result: MBD2 DNA inh, LEDGF integ inh, NSD2 inh, TDP2 absorb, UHRF1 binding)
C[C@@H]1CN([C@@H](C)CO)S(=O)(=O)c2ccc(Br)cc2O[C@H]1CN(C)C	none (no result: MBD2 DNA inh, LEDGF integ inh, NSD2 inh, TDP2 absorb, UHRF1 binding)
COCC(=O)N1[C@H](C#N)[C@@H](c2ccccc2-c2ccccc2)[C@H]1CO	none (no result: MBD2 DNA inh, LEDGF integ inh, NSD2 inh, TDP2 absorb, UHRF1 binding)
CC1CC(C)CN(C(=O)C2CCN(S(=O)(=O)c3cccs3)CC2)C1 (configuration not stated)	NSD2 inh 50.3 | AlphaScreen art inactive
Cc1ccc(NC(=S)NNc2ccc([N+](=O)[O-])cc2S(=O)(=O)Nc2ccccc2C(=O)O)cc1C	none (no result: CASP6 VEID inh)
COC(=O)c1sc(NC(=O)COc2ccc(OC)cc2)nc1C	none (no result: CASP6 VEID inh)
O=C(C[C@H]1C=C[C@H](NS(=O)(=O)c2ccc(F)cc2)[C@H](CO)O1)NCCc1ccncc1	none (no result: MBD2 DNA inh, LEDGF integ inh, NSD2 inh, TDP2 absorb, UHRF1 binding)
Cc1cccc(NC(=O)C2C3C=CC4(O3)C2C(=O)N(CCCN2CCCC2)C4C(=O)NC2CCCC(C)C2C)c1 (configuration not stated)	none
CC(=O)Nc1cccc(C(=O)OCc2ccccc2)c1	NSD2 inh 56.5 (no result: CASP6 VEID inh) | AlphaScreen art inactive
Cc1ccc(NC(=S)Nc2cccc3cnccc23)cc1	CASP6 VEID inh 80.3, NSD2 inh 101.2 | AlphaScreen art inactive
C[C@@H]1CCCCO[C@@H](CN(C)S(=O)(=O)c2cn(C)cn2)[C@@H](C)CN([C@H](C)CO)C(=O)c2cc(NC(=O)Nc3ccccc3)ccc2O1	none (no result: MBD2 DNA inh, LEDGF integ inh, NSD2 inh, TDP2 absorb, UHRF1 binding)
O=C(N[C@H]1CC[C@H](CCNC(=O)C2CCCC2)O[C@@H]1CO)c1ccncc1	none (no result: MBD2 DNA inh, LEDGF integ inh, NSD2 inh, TDP2 absorb, UHRF1 binding)
Cc1ccc(N2CC(C(=O)OCC(=O)Nc3ccc(Cl)cc3)CC2=O)cc1 (configuration not stated)	none (no result: NSD2 inh)
CSc1ncccc1C(=O)OCC(=O)N1CC2(C)CC1CC(C)(C)C2 (configuration not stated)	NSD2 inh 53.1 | AlphaScreen art inactive
O=C(CSCC(=O)N1CCOCC1)Nc1nc(-c2ccccc2)cs1	NSD2 inh 52.9 | AlphaScreen art inactive
O=C(NCc1cccnc1)C(=O)NCC1CCCO1 (configuration not stated)	none
CCN1CCN(c2ncnc3scc(-c4ccc(OC)cc4)c23)CC1	NSD2 inh 64.1 | AlphaScreen art inactive
COc1ccc(S(=O)(=O)N(C)C[C@@H]2OCCCC[C@H](C)Oc3ccc(NC(=O)NC4CCCCC4)cc3C(=O)N([C@@H](C)CO)C[C@@H]2C)cc1	none (no result: MBD2 DNA inh, LEDGF integ inh, NSD2 inh, TDP2 absorb, UHRF1 binding)
O=c1n(-c2ccccc2)c(=O)n2n1CC(COc1ccccc1)=C([C@H](O)c1ccccc1)[C@@H]2CO	none (no result: MBD2 DNA inh, LEDGF integ inh, NSD2 inh, TDP2 absorb, UHRF1 binding)
CCOC(=O)C1=C(C)NC(C)=C(C(=O)OCC)C1C(=O)OCC(=O)NCc1ccccc1	none
COc1ccc2nc(NC(=O)CS(=O)(=O)c3ccc(C)cc3)sc2c1	NSD2 inh 68.8 | AlphaScreen art inactive
CN(C)S(=O)(=O)c1ccc(Cl)c(C(=O)OCC(=O)c2ccco2)c1	NSD2 inh 55.4 | AlphaScreen art inactive
CCOC(=O)c1sc(NC(=O)COc2ccc3c(c2)OCO3)nc1C	NSD2 inh 114.0 | AlphaScreen art inactive
O=C(OCc1ccc([N+](=O)[O-])cc1)c1cc(=O)c2ccccc2o1	NSD2 inh 115.2 | AlphaScreen art inactive
C[C@H](CO)N1C[C@H](C)[C@@H](CN(C)S(=O)(=O)c2ccc(F)cc2)OCCCC[C@H](C)Oc2ccc(NC(=O)NC3CCCCC3)cc2C1=O	none (no result: MBD2 DNA inh, LEDGF integ inh, NSD2 inh, TDP2 absorb, UHRF1 binding)
N#C[C@H]1[C@H](c2ccccc2-c2cccc(F)c2)[C@H](CO)N1C(=O)CN1CCOCC1	none (no result: MBD2 DNA inh, LEDGF integ inh, NSD2 inh, TDP2 absorb, UHRF1 binding)
C[C@@H]1CCCCO[C@@H](CN(C)C(=O)Nc2ccccc2)[C@H](C)CN([C@H](C)CO)C(=O)c2cc(NC(=O)Nc3ccc(F)cc3)ccc2O1	none (no result: MBD2 DNA inh, LEDGF integ inh, NSD2 inh, TDP2 absorb, UHRF1 binding)
